Assay results as given in ChEMBL document CHEMBL3352115, “Discovery of APD334: Design of a Clinical Stage Functional Antagonist of the Sphingosine-1-phosphate-1 Receptor” (ACS Med Chem Lett, 2014).

What was measured:
[1] = Protein binding in human plasma; format: ADME, cell-free; details: read-out: PPB (converted)
[2] = target: Voltage-gated inwardly rectifying potassium channel KCNH2 (Homo sapiens, UniProt Q12809); assay: Inhibition of human ERG by patch clamp assay
Rattus norvegicus = assay: Effect on respiratory function in Sprague-Dawley rat up to 350 mg/kg; format: ADME, organism-based; set-up: dose 350 mg/kg; details: in vivo
Outline: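 CNS (neurobehavioral) and respiratory safety studies in SD rats, doses up to 350 mg/kg.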

[3] = Cmax in Sprague-Dawley rat at 1000 mg/kg; format: ADME, organism-based; set-up: dose 1000 mg/kg; details: in vivo
Outline: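 Sprague–Dawley rats dosed at 300 and 1000 mg/kg in a separate dose-proportionality exposure study; Cmax determined.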

[4] = Cmax in rat at 1 mg/kg equivalent, po; format: ADME, organism-based; set-up: dose 1 mg/kg, route oral; details: in vivo
Outline: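 SD rat given L-arginine salt orally as a solution in sterile water, 1.0 mg/kg free-acid equivalent; Cmax measured.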

[5] = target: Sphingosine 1-phosphate receptor 1 (Mus musculus, UniProt O08530); assay: Agonist activity at mouse S1P1 receptor assessed as cAMP accumulation by HTRF assay; format: functional
Chain of Sphingosine 1-phosphate receptor 1 (Mus musculus, UniProt O08530) (O08530 whole entry): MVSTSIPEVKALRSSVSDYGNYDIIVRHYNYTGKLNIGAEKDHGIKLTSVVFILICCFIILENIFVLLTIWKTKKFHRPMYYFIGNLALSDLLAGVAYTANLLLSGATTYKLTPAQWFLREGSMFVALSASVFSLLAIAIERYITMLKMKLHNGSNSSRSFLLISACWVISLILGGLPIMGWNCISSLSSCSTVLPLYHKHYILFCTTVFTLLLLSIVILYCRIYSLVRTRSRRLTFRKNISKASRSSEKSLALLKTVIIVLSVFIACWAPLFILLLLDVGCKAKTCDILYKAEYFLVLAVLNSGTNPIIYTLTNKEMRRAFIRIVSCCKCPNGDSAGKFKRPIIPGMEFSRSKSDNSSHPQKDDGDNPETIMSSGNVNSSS
Outline: (§1)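 HTRF cyclase (cAMP) functional assay at S1P1 of each species; EC50 taken as mean of three or more replicates; efficacy given as % agonism relative to S1P.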

[6] = target: Sphingosine 1-phosphate receptor 1 (Rattus norvegicus) (UniProt P48303); assay: Agonist activity at rat S1P1 receptor assessed as cAMP accumulation by HTRF assay relative to S1P; format: functional; outline: as §1
Chain of Sphingosine 1-phosphate receptor 1 (Rattus norvegicus) (P48303 whole entry): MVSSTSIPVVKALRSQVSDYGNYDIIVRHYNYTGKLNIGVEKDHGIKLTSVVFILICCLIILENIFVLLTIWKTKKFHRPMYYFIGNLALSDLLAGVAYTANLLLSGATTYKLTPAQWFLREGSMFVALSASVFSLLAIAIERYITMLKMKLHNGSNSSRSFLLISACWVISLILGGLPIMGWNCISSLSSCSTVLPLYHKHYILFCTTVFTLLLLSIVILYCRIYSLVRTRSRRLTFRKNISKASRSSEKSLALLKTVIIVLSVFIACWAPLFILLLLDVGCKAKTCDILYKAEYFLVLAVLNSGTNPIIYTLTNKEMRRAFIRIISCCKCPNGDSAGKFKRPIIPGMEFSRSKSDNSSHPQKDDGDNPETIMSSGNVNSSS

[7] = target: Sphingosine 1-phosphate receptor 1 (Homo sapiens, UniProt P21453); assay: Agonist activity at human S1P1 receptor by beta-arrestin recruitment assay relative to S1P
Chain of Sphingosine 1-phosphate receptor 1 (Homo sapiens, UniProt P21453) (P21453 whole entry): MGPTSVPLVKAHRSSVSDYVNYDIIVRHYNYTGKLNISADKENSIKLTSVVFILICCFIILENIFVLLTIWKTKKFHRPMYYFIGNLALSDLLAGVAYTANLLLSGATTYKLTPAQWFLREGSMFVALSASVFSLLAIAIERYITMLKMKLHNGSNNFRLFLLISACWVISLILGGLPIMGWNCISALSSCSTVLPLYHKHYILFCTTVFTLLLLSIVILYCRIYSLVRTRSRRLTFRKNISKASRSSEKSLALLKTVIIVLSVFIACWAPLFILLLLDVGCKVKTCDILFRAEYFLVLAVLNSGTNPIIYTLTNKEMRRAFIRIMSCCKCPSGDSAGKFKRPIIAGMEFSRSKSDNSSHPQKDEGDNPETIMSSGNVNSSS

[8] = Tmax in mouse at 1 mg/kg, iv or 1 mg/kg, po; format: ADME, organism-based; details: in vivo
[9] = Elimination half life in mouse at 1 mg/kg, po; format: ADME, organism-based; set-up: dose 1 mg/kg, route oral; details: in vivo, read-out: beta t1/2 (converted)
Outline: (§2)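 Preclinical iv/po PK; amorphous free acid dosed orally as a suspension in 0.5% methyl cellulose; clearance and Vss from intravenous administration.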

[10] = Elimination half life in rat at 1 mg/kg, po; format: ADME, organism-based; set-up: dose 1 mg/kg, route oral; details: in vivo, read-out: beta t1/2 (converted); outline: as §2
[11] = Elimination half life in dog at 3 mg/kg, po; format: ADME, organism-based, Canis lupus familiaris; set-up: dose 3 mg/kg, route oral; details: in vivo, read-out: beta t1/2 (converted); outline: as §2
[12] = Elimination half life in monkey at 3 mg/kg, po; format: ADME, organism-based, Macaca mulatta; set-up: dose 3 mg/kg, route oral; details: rhesus monkey, in vivo, read-out: beta t1/2 (converted); outline: as §2

Chain of Voltage-gated inwardly rectifying potassium channel KCNH2 (Q12809 whole entry): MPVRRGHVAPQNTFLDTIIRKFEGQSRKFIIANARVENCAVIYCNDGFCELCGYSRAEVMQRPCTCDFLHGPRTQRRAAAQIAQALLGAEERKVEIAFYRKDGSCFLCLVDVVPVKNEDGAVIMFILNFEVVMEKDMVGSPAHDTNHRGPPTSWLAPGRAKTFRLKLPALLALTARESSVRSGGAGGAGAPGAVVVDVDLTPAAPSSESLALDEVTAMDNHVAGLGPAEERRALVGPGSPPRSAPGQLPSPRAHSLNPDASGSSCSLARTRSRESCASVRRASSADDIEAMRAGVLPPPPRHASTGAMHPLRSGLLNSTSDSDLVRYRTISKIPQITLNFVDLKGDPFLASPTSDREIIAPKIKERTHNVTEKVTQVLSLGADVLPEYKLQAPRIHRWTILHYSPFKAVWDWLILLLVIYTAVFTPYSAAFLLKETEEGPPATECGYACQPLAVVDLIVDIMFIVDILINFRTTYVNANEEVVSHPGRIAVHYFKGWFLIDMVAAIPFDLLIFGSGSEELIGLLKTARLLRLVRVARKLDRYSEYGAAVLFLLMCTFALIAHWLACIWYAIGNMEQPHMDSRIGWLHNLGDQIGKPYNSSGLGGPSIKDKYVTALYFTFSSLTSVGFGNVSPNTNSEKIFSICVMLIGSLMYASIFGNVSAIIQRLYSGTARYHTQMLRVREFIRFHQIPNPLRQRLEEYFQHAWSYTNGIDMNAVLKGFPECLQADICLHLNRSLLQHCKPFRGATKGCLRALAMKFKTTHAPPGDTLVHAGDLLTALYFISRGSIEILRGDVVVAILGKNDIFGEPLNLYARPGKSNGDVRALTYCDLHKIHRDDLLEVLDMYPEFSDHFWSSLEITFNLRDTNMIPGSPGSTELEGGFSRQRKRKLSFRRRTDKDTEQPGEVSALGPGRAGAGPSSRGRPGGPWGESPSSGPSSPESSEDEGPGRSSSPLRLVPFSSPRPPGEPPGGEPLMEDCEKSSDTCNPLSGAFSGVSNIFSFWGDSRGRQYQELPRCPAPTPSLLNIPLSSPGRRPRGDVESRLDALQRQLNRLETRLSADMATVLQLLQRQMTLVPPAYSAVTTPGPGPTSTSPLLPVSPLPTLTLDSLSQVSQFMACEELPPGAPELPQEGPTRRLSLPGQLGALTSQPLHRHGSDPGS

## O=C(O)C[C@H]1CCc2c1[nH]c1ccc(OCc3ccc(C4CCCC4)c(C(F)(F)F)c3)cc21 [ETRASIMOD]
[1]
  fraction unbound: 0.022
[2]
  IC50: > 30000 nM
Rattus norvegicus
  Activity: Non-toxic
[3]
  Cmax: 183 µM
[4]
  Cmax: 361 ng/mL
[5]
  EC50: 0.44 nM
[6]
  Emax: 99%
[7]
  Emax: 110%
[8]
  Tmax: 8 h
[9]
  half-life: 12.3 h
[10]
  half-life: 9.64 h
[11]
  half-life: 28.8 h
[12]
  half-life: 6.37 h
